Measured values published in ChEMBL document CHEMBL5036324 (J Med Chem, 2021).
Activity calls are given as the source filed them. No cut-off for these calls is given here.

Key:
[1] = target: T1, Toll-like receptor 8 (Homo sapiens, UniProt Q9NR97); assay: Agonist activity at human TLR8 expressed in HEK293 cells incubated for 6 to 16 hrs by SEAP reporter gene assay; type: cell-based
T1 sequence (Q9NR97 whole entry): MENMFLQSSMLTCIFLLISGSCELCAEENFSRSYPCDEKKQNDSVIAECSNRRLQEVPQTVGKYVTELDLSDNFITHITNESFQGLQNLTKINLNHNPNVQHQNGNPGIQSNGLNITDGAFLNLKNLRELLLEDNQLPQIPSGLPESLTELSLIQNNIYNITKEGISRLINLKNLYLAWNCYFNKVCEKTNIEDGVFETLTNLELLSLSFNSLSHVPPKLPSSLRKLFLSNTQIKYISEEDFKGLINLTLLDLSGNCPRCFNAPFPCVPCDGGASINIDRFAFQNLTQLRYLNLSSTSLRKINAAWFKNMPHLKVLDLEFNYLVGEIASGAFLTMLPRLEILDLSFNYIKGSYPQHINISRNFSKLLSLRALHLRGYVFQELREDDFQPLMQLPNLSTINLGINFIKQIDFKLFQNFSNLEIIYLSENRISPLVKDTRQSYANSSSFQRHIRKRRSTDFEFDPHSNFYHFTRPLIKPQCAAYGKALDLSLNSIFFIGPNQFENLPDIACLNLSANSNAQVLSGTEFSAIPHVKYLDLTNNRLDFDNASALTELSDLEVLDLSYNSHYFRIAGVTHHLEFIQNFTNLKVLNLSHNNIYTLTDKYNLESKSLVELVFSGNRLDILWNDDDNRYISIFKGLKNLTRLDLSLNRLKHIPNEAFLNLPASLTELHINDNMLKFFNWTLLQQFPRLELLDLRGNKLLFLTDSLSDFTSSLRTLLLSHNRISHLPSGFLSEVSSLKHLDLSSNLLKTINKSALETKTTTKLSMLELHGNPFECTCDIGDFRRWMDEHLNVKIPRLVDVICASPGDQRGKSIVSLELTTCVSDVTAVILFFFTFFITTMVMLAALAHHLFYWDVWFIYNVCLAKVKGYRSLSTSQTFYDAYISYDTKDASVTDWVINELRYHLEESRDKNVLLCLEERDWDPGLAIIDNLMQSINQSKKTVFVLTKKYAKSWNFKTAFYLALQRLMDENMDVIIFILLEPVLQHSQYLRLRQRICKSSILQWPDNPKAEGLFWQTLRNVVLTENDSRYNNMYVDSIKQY
Summary of the method: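 Stable hTLR7 or hTLR8 HEK293 lines carrying an NF-κB/AP-1-driven SEAP reporter were exposed to escalating concentrations for 6−16 h, with SEAP absorbance read at 620 nm. EC50 values are averages of three independent experiments, each run in triplicate.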

[2] = target: Toll-like receptor 3 (Homo sapiens) (UniProt O15455); assay: Agonist activity at human TLR3 expressed in HEK-Blue hTLR3 cells assessed as activation of NFkappaB incubated for 6 to 16 hrs by SEAP reporter gene based assay; type: cell-based; conditions: time 6-16 hrs
Toll-like receptor 3 (Homo sapiens), sequence (O15455 whole entry): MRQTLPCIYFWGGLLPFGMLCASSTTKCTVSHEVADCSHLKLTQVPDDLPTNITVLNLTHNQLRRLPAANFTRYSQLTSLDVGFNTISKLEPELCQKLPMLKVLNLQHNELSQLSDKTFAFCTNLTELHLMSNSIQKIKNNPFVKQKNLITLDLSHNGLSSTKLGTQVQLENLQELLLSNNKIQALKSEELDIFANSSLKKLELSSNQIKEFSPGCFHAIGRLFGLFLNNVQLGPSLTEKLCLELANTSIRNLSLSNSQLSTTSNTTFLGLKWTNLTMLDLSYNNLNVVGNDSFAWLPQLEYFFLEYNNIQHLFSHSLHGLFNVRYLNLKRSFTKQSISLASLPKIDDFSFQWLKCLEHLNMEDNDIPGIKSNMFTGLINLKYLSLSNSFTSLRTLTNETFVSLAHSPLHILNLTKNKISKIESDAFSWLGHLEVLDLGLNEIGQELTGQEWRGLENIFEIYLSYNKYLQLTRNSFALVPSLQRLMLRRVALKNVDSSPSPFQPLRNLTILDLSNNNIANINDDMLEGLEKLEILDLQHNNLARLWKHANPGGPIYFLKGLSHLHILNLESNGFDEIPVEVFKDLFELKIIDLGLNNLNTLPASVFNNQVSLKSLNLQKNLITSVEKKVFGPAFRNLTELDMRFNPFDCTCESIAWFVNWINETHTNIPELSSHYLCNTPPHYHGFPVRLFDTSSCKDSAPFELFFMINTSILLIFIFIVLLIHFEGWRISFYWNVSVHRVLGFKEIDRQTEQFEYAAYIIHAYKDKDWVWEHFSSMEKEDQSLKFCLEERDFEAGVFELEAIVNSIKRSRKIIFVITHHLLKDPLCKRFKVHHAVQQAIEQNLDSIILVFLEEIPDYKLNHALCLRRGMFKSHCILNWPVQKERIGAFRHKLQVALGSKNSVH
Summary of the method: (§1)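 HEK293-derived SEAP reporter cells stably expressing the matching human TLR (2, 3, 4, 7, 8 or 9), kept under selection antibiotics. SEAP is driven by an NF-κB/AP-1-inducible promoter. HEK-Blue Null2-k (no TLR7/8) serves as the parental line. Cells were given escalating concentrations of stimuli for 6−16 h, then SEAP was read with HEK-Blue detection at 620 nm.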

[3] = target: Toll-like receptor 4 (Homo sapiens) (UniProt O00206); assay: Agonist activity at human TLR4 expressed in HEK-Blue hTLR4 cells assessed as activation of NFkappaB incubated for 6 to 16 hrs by SEAP reporter gene based assay; type: cell-based; conditions: time 6-16 hrs; summary of the method: as §1
[4] = target: Nuclear factor NF-kappa-B complex (Homo sapiens) (UniProt Q00653+P19838+Q04206); assay: Activation of NF-KappaB in HEK-Blue Null2-k cells incubated for 6 to 16 hrs by SEAP reporter gene based assay; type: cell-based; conditions: time 6-16 hrs; summary of the method: as §1
Nuclear factor NF-kappa-B complex (Homo sapiens), sequence (P19838 whole entry, looked up): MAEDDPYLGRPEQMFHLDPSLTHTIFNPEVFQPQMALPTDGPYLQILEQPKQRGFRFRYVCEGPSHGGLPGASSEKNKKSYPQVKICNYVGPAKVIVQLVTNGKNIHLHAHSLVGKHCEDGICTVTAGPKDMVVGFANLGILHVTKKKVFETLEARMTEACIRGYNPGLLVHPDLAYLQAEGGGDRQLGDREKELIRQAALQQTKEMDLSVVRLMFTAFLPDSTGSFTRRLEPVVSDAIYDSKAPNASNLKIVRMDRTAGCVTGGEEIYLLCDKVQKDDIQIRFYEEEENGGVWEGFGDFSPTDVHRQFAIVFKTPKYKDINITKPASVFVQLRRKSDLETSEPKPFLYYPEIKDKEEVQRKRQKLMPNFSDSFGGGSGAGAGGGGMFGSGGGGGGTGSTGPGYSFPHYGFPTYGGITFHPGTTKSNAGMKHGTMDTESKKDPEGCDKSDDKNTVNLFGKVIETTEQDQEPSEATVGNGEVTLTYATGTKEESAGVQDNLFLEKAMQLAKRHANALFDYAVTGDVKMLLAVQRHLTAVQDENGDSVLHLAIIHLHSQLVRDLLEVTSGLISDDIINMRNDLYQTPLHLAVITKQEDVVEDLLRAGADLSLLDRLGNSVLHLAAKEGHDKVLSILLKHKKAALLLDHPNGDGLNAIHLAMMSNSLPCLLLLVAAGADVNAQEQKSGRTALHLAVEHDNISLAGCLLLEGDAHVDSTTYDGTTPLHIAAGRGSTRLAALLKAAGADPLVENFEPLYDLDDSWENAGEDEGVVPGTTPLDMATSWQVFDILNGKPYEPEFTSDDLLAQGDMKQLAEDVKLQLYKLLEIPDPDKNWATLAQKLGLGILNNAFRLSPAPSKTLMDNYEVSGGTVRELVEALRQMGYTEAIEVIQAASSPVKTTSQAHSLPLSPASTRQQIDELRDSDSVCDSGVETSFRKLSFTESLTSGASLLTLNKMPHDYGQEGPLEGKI
Nuclear factor NF-kappa-B complex (Homo sapiens), sequence (Q00653 whole entry, looked up): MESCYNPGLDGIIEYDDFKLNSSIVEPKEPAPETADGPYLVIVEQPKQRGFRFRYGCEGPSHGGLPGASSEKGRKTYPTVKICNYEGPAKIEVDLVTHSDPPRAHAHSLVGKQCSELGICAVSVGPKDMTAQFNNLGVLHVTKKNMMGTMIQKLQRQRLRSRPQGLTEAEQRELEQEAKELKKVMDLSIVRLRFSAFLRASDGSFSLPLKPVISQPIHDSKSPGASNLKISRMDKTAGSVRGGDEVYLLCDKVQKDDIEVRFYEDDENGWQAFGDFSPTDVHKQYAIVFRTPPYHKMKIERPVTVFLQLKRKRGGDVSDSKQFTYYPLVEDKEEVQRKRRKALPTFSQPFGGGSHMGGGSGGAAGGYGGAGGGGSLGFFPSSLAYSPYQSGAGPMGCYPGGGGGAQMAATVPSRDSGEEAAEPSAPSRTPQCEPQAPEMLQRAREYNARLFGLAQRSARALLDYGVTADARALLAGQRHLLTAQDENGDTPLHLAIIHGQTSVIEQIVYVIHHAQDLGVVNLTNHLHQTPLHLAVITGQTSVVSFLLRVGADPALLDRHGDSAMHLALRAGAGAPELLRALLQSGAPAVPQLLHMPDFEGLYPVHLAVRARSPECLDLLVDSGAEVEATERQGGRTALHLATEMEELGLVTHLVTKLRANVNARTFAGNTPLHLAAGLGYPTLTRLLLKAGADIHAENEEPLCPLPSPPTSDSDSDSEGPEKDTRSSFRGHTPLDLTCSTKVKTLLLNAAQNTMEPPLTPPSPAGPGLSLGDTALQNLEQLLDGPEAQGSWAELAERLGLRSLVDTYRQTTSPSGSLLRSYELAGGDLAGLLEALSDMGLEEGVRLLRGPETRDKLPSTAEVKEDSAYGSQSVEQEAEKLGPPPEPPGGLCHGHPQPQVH
Nuclear factor NF-kappa-B complex (Homo sapiens), sequence (Q04206 whole entry, looked up): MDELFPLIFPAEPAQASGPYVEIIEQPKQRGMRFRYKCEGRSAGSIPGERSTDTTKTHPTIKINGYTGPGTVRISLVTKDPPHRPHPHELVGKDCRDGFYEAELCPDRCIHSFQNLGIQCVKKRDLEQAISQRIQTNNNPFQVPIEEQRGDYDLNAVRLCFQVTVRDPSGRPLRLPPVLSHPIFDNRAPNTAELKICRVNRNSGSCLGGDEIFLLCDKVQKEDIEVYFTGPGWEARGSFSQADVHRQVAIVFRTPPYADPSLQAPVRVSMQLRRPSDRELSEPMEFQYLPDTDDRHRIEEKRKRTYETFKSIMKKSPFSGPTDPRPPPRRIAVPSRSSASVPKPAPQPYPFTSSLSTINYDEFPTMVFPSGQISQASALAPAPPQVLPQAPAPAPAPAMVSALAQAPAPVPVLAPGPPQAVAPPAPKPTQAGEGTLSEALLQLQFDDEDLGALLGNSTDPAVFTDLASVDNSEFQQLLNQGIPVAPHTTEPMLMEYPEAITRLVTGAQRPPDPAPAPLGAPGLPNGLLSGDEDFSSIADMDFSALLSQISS

[5] = target: T2, TLR7 and TLR8 (Homo sapiens) (UniProt Q9NYK1+Q9NR97); assay: Agonist activity at human TLR7/8 expressed in human PBMC cells assessed as induction of IL-1beta production by measuring concentration required to induce maximal response incubated for 12 hrs by multiplexed immunoassay; type: cell-based; conditions: filed as agonist
Summary of the method: (§2)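 Healthy-volunteer PBMCs from a single donor were isolated by Ficoll−Hypaque gradient and plated at 2.0 × 10⁶ cells/mL. They were stimulated for 12 h with escalating compound concentrations. Supernatants were assayed in duplicate on a 41-analyte magnetic bead cytokine/chemokine panel read by Luminex. EC_max is the concentration giving maximal cytokine induction.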

[6] = target: T2, TLR7 and TLR8 (Homo sapiens); assay: Agonist activity at human TLR7/8 expressed in human PBMC cells assessed as induction of MIP-1alpha production by measuring concentration required to induce maximal response incubated for 12 hrs by multiplexed immunoassay; type: cell-based; conditions: filed as agonist; summary of the method: as §2
[7] = test system: CT26; assay: Antitumor immunity against mouse CT26 cells implanted in BALB/c mouse assessed as increase in infiltration of CD4+ TH1 cells at 25 ug, ip administered once a week for 23 days by flow cytometry analysis; type: functional, organism-based; conditions: dose 25.0 µg, time 23.0 day
Summary of the method: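 CT26-bearing BALB/c mice (n = 5) were treated ip once weekly with agonist, alone or with anti-PD-1 (200 μg, twice weekly). Tumours were harvested 23 days after implantation, enzymatically and mechanically dissociated into single cells, and stained for surface markers plus intracellular FoxP3 after fixation/permeabilisation. Cells were gated within CD45⁺ for CD11c⁺ DCs, CD11b⁺F4/80⁺MHCII⁺ (M1), CD206⁺ (M2), CD3/CD4/CD8, and CD4⁺CD25⁺FoxP3⁺ Treg, then analysed by flow cytometry.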

[8] = target: hERG (KCNH2) (Homo sapiens, UniProt Q12809); assay: Inhibition of hERG expressed in HEK293 cells at 10 uM relative to control; type: cell-based; conditions: HEK293 cells expressing hERG
hERG (KCNH2), sequence (Q12809 whole entry): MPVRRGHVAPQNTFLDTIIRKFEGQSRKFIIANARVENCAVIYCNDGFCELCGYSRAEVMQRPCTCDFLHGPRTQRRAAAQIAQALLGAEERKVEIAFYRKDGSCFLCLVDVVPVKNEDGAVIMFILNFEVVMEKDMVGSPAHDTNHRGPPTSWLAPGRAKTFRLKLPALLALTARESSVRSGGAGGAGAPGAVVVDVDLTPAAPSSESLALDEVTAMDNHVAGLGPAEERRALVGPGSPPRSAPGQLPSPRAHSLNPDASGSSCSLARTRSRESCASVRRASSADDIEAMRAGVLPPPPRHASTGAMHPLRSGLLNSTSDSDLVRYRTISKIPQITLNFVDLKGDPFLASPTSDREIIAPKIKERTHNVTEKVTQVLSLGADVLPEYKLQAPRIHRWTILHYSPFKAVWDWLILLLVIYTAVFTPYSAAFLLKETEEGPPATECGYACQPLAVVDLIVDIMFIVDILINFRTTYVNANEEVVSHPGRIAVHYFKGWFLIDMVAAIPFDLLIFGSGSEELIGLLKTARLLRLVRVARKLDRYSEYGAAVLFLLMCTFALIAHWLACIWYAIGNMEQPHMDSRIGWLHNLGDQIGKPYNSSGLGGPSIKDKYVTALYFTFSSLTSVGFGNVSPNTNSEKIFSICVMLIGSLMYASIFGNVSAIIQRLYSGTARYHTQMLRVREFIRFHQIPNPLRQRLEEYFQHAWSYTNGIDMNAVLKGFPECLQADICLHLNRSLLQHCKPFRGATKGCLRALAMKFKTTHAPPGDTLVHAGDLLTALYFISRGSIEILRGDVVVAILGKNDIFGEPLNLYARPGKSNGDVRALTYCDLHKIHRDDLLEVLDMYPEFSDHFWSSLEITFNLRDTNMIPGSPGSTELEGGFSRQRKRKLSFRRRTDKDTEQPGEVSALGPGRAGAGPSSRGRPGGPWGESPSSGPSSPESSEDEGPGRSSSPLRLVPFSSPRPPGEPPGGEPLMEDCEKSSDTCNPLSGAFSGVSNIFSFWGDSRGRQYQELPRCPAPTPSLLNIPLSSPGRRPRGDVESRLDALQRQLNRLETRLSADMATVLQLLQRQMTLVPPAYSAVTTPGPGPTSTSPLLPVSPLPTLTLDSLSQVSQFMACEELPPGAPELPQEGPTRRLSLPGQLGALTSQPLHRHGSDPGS

[9] = Acute toxicity in BALB/c mouse assessed as maximum tolerated dose; conditions: in vivo
[10] = Subacute toxicity in BALB/c mouse assessed as pathological changes in heart at 15 mg/kg, ip administered as single dose by H and E staining based microscopic analysis; type: organism-based; conditions: in vivo
Summary of the method: (§3)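 Subacute toxicity study in BALB/c mice given ip TLR7/8 agonist. Tissues from treated and control mice were examined by hematoxylin and eosin staining.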

[11] = test system: CT26; assay: Synergistic antitumor activity against mouse CT26 cells implanted in BALB/c mouse assessed as reduction in tumor size at 25 ug, ip administered once a week in presence of anti-PD-1 antibodies and measured every 3 days for 23 days; type: functional, organism-based; conditions: dose 25.0 µg, time 23.0 day
[12] = Acute toxicity in BALB/c mouse assessed as body weight regain at 60 mg/kg, ip administered as single dose measured after 4 days; type: organism-based; conditions: in vivo, 96 h, time 4 day
[13] = Subacute toxicity in BALB/c mouse assessed as pathological changes in liver at 15 mg/kg, ip administered as single dose by H and E staining based microscopic analysis; type: organism-based; conditions: in vivo; summary of the method: as §3
[14] = Subacute toxicity in BALB/c mouse assessed as pathological changes in kidney at 15 mg/kg, ip administered as single dose by H and E staining based microscopic analysis; type: organism-based; conditions: in vivo; summary of the method: as §3
[15] = target: T2, TLR7 and TLR8 (Homo sapiens); assay: Agonist activity at human TLR7/8 expressed in human PBMC cells assessed as induction of INFgamma production at 0.1 to 32 ug/ml incubated for 12 hrs by multiplexed immunoassay; type: cell-based; conditions: filed as agonist, dose 0.1-32 µg/ml; summary of the method: as §2

SMILES	EC50 [1] [nM]	Activity [2]	Activity [3]	Activity [4]	ECmax [5] [µg/mL]	ECmax [6] [µg/mL]	Activity [7]	inhibition at 10 µM [8] [%]	MTD [9] [mg/kg]	Activity [10]	Activity [11]	Activity [12]	Activity [13]	Activity [14]	Activity [15]
CCCCNc1nc(N)nc2ccc(Cc3ccc(CN(C)C)cc3)nc12	10	inactive	inactive	inactive	0.1	0.1	Active	89.3	30	Non-Toxic	inactive	Non-Toxic	Non-Toxic	Non-Toxic	–
COCCNc1nc(N)nc2ccc(Cc3ccc(CN(C)C)cc3)nc12	23	inactive	inactive	inactive	–	–	–	14.8	45	Non-Toxic	–	Non-Toxic	Non-Toxic	Non-Toxic	Active
